# Columns and labels:
# Mus musculus [1] = assay: Toxicity in female CDF1 mouse allografted with mouse P388 cells assessed as animal survival at 100 mg/kg, ip administered daily for 9 days as saline with Tween-80 solution starting 24 hrs after tumor inoculation; type: organism-based; design: dose 100 mg/kg, route intraperitoneal; settings: in vivo
# Outline: (§1)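 P-388 leukemia ascitic fluid implanted ip. Compound dosed ip in saline with Tween-80 vehicle, once daily for nine doses from 24 h after tumor inoculation. Acute toxicity scored as toxicity-day survivors per group. Survival was followed up to 30 days, with 30-day survival counted as "cure". Follows NCI screening protocols.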
# P388 [2] = assay: Antitumor activity against mouse P388 cells allografted in female CDF1 mouse assessed as change in body weight at 200 mg/kg, ip administered daily for 9 days as saline with Tween-80 solution starting 24 hrs after tumor inoculation; type: functional; settings: route intraperitoneal
# Outline: (§2)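 Ascitic fluid carrying P388 cells was inoculated ip. Compound was given ip in nine daily doses, starting 24 h after inoculation, in Klucel (hydroxypropylcellulose) suspension or in saline with Tween-80. Body-weight difference (treated minus control) was recorded on day 5. Survival was scored as %T/C of median survival time, and 30-day survival counted as cure.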
# P388 [3] = assay: Antitumor activity against mouse P388 cells allografted in female CDF1 mouse assessed as disease cures by measuring 30-days host survival at 100 mg/kg, ip administered daily for 9 days as saline with Tween-80 solution starting 24 hrs after tumor inoculation relative to control; type: functional; settings: route intraperitoneal
# Outline: (§3)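 P388 ascitic cell inoculum given ip to CDF1 mice of the sex in each line. Nine daily ip doses in saline with Tween-80 as vehicle, starting 24 h after inoculation. Median survival time expressed as %T/C (>125 significant); "cure" defined as 30-day survival.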
# Mus musculus [4] = assay: Toxicity in female CDF1 mouse allografted with mouse P388 cells assessed as animal survival at 54 mg/kg, ip administered daily for 9 days as saline with Tween-80 solution starting 24 hrs after tumor inoculation; type: organism-based; design: dose 54 mg/kg, route intraperitoneal; settings: in vivo; outline: as §1
# Mus musculus [5] = assay: Toxicity in female CDF1 mouse allografted with mouse P388 cells assessed as animal survival at 27 mg/kg, ip administered daily for 9 days as saline with Tween-80 solution starting 24 hrs after tumor inoculation; type: organism-based; design: dose 27 mg/kg, route intraperitoneal; settings: in vivo; outline: as §1
# P388 [6] = assay: Antitumor activity against mouse P388 cells allografted in female CDF1 mouse assessed as disease cures by measuring 30-days host survival at 400 mg/kg, ip administered daily for 9 days as saline with Tween-80 solution starting 24 hrs after tumor inoculation relative to control; type: functional; settings: route intraperitoneal; outline: as §3
# Mus musculus [7] = assay: Toxicity in female CDF1 mouse allografted with mouse P388 cells assessed as animal survival at 200 mg/kg, ip administered daily for 9 days as saline with Tween-80 solution starting 24 hrs after tumor inoculation; type: organism-based; design: dose 200 mg/kg, route intraperitoneal; settings: in vivo; outline: as §1
# P388 [8] = assay: Antitumor activity against mouse P388 cells allografted in female CDF1 mouse assessed as disease cures by measuring 30-days host survival at 13.5 mg/kg, ip administered daily for 9 days as saline with Tween-80 solution starting 24 hrs after tumor inoculation relative to control; type: functional; settings: route intraperitoneal; outline: as §3
# P388 [9] = assay: Antitumor activity against mouse P388 cells allografted in female CDF1 mouse assessed as change in body weight at 100 mg/kg, ip administered daily for 9 days as saline with Tween-80 solution starting 24 hrs after tumor inoculation; type: functional; settings: route intraperitoneal; outline: as §2
# P388 [10] = assay: Antitumor activity against mouse P388 cells allografted in female CDF1 mouse assessed as change in body weight at 54 mg/kg, ip administered daily for 9 days as saline with Tween-80 solution starting 24 hrs after tumor inoculation; type: functional; settings: route intraperitoneal; outline: as §2
# P388 [11] = assay: Antitumor activity against mouse P388 cells allografted in female CDF1 mouse assessed as disease cures by measuring 30-days host survival at 200 mg/kg, ip administered daily for 9 days as saline with Tween-80 solution starting 24 hrs after tumor inoculation relative to control; type: functional; settings: route intraperitoneal; outline: as §3
# P388 [12] = assay: Antitumor activity against mouse P388 cells allografted in female CDF1 mouse assessed as change in body weight at 27 mg/kg, ip administered daily for 9 days as saline with Tween-80 solution starting 24 hrs after tumor inoculation; type: functional; settings: route intraperitoneal; outline: as §2
# Mus musculus [13] = assay: Toxicity in female CDF1 mouse allografted with mouse P388 cells assessed as animal survival at 13.5 mg/kg, ip administered daily for 9 days as saline with Tween-80 solution starting 24 hrs after tumor inoculation; type: organism-based; design: dose 13.5 mg/kg, route intraperitoneal; settings: in vivo; outline: as §1
# Mus musculus [14] = assay: Toxicity in female CDF1 mouse allografted with mouse P388 cells assessed as animal survival at 400 mg/kg, ip administered daily for 9 days as saline with Tween-80 solution starting 24 hrs after tumor inoculation; type: organism-based; design: dose 400 mg/kg, route intraperitoneal; settings: in vivo; outline: as §1
# P388 [15] = assay: Antitumor activity against mouse P388 cells allografted in female CDF1 mouse assessed as change in body weight at 13.5 mg/kg, ip administered daily for 9 days as saline with Tween-80 solution starting 24 hrs after tumor inoculation; type: functional; settings: route intraperitoneal; outline: as §2
# P388 [16] = assay: Antitumor activity against mouse P388 cells allografted in female CDF1 mouse assessed as disease cures by measuring 30-days host survival at 54 mg/kg, ip administered daily for 9 days as saline with Tween-80 solution starting 24 hrs after tumor inoculation relative to control; type: functional; settings: route intraperitoneal; outline: as §3
# P388 [17] = assay: Antitumor activity against mouse P388 cells allografted in female CDF1 mouse assessed as disease cures by measuring 30-days host survival at 27 mg/kg, ip administered daily for 9 days as saline with Tween-80 solution starting 24 hrs after tumor inoculation relative to control; type: functional; settings: route intraperitoneal; outline: as §3
# P388 [18] = assay: Antitumor activity against mouse P388 cells allografted in female CDF1 mouse assessed as change in body weight at 400 mg/kg, ip administered daily for 9 days as saline with Tween-80 solution starting 24 hrs after tumor inoculation; type: functional; settings: route intraperitoneal; outline: as §2
smiles,measurement,setting,value
OCc1c(CO)c(-c2ccc(Cl)c(Cl)c2)n2c1CCC2,Activity,Mus musculus [1],Non-toxic
same,Activity,P388 [2],-0.9 g
same,T/C,P388 [3],116%
same,Activity,Mus musculus [4],Non-toxic
same,Activity,Mus musculus [5],Non-toxic
same,T/C,P388 [6],127%
same,Activity,Mus musculus [7],Non-toxic
same,T/C,P388 [8],107%
same,Activity,P388 [9],0.5 g
same,Activity,P388 [10],-0.6 g
same,T/C,P388 [11],116%
same,Activity,P388 [12],-0.3 g
same,Activity,Mus musculus [13],Non-toxic
same,Activity,Mus musculus [14],Non-toxic
same,Activity,P388 [15],0 g
same,T/C,P388 [16],109%
same,T/C,P388 [17],109%
same,Activity,P388 [18],-1 g

# Reference: ChEMBL document CHEMBL3244396, “Synthesis and antileukemic activity of 5-substituted 2,3-dihydro-6,7-bis(hydroxymethyl)-1H-pyrrolizine diesters” (J Med Chem, 1977)
